Assay outcomes as filed in PubChem.
Hits are enriched below; roughly 3% of the tested compounds scored in any of these assays.
SENP8 block-1 = human SENP8 protease inhibitors, primary screen, biochemical, fluorescence, Nedd8 protein substrate, uHTS; AID 602440, 2012; Sentrin-specific protease 8 (Homo sapiens), Q96LD8; inhibition, % at 20 µM; 0.64% of 360,000 active; recombinant SENP8; in the data active = inhibition mostly above about 40%, no sharp cut-off; inactive = mostly below about 27%
SENP7 block = SENP7 protease inhibitors, primary screen, biochemical, luminescence, uHTS; recombinant SENP7, Z-RLRGG-aminoluciferin luminescence, 40 min; inhibition, % at 5 µM; 1.5% of 330,000 active;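 active = inhibition above about 50% at the single test dose, limit read from the data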;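 also: plate controls were DMSO with enzyme for no effect and no enzyme buffer wells for full effect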
SENP8 block-2 = SENP8 protease inhibitors, primary screen, biochemical, luminescence. purified SENP8, Z-RLRGG-aminoluciferin cleavage. inhibition, % at 10 µM. 1.2% of 330,000 active; in the data active = inhibition above about 50%
Apaf-1 inh = inhibitors of human Apaf-1 apoptosome, primary screen, biochemical, DEVD-Rh110 fluorescence, uHTS. Apoptotic protease-activating factor 1 (Homo sapiens), O14727. reconstituted apoptosome caspase-3 activity. inhibition, % at 20 µM. 0.71% of 330,000 active; active = inhibition of at least 40% at 20 µM;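 also: plate controls were DMSO wells for no effect and DEVD-CHO caspase inhibitor wells for full effect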
Target sequence (O14727 whole entry, looked up): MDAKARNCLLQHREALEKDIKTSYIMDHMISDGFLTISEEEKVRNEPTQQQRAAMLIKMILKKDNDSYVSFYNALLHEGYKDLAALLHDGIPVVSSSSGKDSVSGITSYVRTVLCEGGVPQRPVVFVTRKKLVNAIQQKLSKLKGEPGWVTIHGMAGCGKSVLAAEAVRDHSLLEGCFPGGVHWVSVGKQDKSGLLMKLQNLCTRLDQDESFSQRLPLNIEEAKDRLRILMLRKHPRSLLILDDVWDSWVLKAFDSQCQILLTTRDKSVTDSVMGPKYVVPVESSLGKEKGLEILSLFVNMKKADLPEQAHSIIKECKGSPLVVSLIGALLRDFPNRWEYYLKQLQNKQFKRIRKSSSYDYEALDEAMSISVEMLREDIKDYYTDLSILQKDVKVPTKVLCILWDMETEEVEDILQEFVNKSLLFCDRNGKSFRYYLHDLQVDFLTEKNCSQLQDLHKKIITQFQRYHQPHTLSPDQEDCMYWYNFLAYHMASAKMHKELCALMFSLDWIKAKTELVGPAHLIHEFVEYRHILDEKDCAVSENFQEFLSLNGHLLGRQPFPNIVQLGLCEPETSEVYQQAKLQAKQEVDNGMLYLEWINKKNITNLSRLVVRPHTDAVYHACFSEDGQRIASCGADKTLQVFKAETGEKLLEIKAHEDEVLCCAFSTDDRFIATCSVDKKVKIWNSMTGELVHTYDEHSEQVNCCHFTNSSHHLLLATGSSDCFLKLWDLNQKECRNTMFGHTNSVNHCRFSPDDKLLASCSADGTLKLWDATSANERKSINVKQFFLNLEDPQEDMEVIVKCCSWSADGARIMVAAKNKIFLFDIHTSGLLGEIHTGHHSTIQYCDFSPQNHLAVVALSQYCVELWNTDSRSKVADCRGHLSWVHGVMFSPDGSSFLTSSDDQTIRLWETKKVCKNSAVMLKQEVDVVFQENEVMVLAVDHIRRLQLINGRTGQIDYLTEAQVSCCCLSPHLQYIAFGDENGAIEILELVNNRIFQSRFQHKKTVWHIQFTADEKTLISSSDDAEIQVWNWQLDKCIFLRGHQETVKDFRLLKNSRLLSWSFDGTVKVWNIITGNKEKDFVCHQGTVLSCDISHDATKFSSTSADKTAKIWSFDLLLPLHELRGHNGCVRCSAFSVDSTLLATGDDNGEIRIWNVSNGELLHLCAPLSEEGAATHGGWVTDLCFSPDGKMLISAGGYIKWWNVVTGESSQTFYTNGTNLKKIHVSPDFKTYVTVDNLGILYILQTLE
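Material: biochemical Apaf-1 apoptosome reconstitution. Medium: Hepes buffer, pH 7.5. Also added: cytochrome c activation, bis-DEVD rhodamine 110 substrate. Timing: 30 min compound preincubation, 50 min activation, room temperature. Measured by: rhodamine 110 fluorescence at Ex 480/Em 540 nm.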
SENP6 block = SENP6 protease inhibitors, primary screen, biochemical, luminescence, uHTS. Sentrin-specific protease 6 (Homo sapiens), Q9GZR1. Recombinant SENP6 catalytic domain, aminoluciferin luminescence. inhibition, % at 10 µM. 1.8% of 330,000 active. AID 2599, 2010;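 active = inhibition above about 50% at the single tested dose, limit read from the data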;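 also: plate controls were DMSO wells with enzyme for no effect and DMSO wells lacking enzyme for full effect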
UBC13 inh = UBC13 polyubiquitin chain formation inhibitors, primary screen, biochemical, TR-FRET, uHTS. Ubiquitin-conjugating enzyme E2 N (Homo sapiens), P61088. inhibition, % at 20 µM. 0.47% of 330,000 active. AID 485273, 2010; in the data active = inhibition above about 45%, passing the limit was not always enough
SENP8 confirm = SENP8 protease inhibitors, retest, confirmation, biochemical, luminescence, single concentration | Recombinant SENP8, Z-RLRGG-aminoluciferin luminescence, 60 min | 40% of 6,200 active | shares compounds with SENP7 block | inhibition, % at 12.5 µM;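 active = mean inhibition across replicates above about 50%, limit read from the data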
SENP6 confirm = SENP6 protease inhibitors, confirmation, biochemical, luminescence, single concentration; shares compounds with SENP7 block; recombinant SENP6, Z-RLRGG-aminoluciferin luminescence; inhibition, % at 12.5 µM; 58% of 6,200 active
SENP7 conf = SENP7 protease inhibitors, retest, confirmation, biochemical, luminescence, single concentration | shares compounds with SENP7 block | recombinant SENP7, Z-RLRGG-aminoluciferin luminescence, 40 min | inhibition, % at 12.5 µM | 69% of 6,200 active | AID 488917, 2010
Casp3 select = caspase-3 protease inhibitors, confirmation, selectivity assay for SENP inhibitor project, biochemical, single concentration; shares compounds with SENP7 block; purified caspase-3, Z-DEVD-aminoluciferin luminescence, 60 min; inhibition, % at 12.5 µM; 60% of 6,200 active; AID 488918, 2010;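 active = mean inhibition above about 50%, limit read from the data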;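 also: plate controls were enzyme with DMSO for no effect and wells without caspase-3 for full effect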
Luc interf = interferes with luciferase luminescence in SENP counter-screen; shares compounds with SENP7 block; inhibition, % at 12.5 µM; 39% of 6,200 active; AID 488919; Pre-incubated SENP8/Z-RLRGG-aminoluciferin, luciferase luminescence interference;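 active = mean inhibition above about 50% when retested at one dose, limit read from the data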;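 also: plate controls were DMSO wells with completed reaction for no effect and substrate without enzyme for full effect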
* marks the source's active call; other numbers are inactive results; . = no result given.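 The calls were made as follows, unless noted: active = mean inhibition above about 50% in the one-dose retest (limit read from the data); inactive = the rest.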

SMILES | SENP8 block-1 | SENP7 block | SENP8 block-2 | Apaf-1 inh | SENP6 block | UBC13 inh | SENP8 confirm | SENP6 confirm | SENP7 conf | Casp3 select | Luc interf
COc1cc(OC)cc(C(=O)Nc2cccc(C(C)=O)c2)c1 | 21 | 68* | 39 | 8 | 65* | 2 | 58* | 53* | 82* | 78* | 63*
Cc1[nH]n(C(N)=S)c(=O)c1N=Nc1ccc(S(=O)(=O)N2CCCCCC2)cc1 | 37 | 26 | 49 | -24 | 73* | -27 | 51* | 43 | 48 | 45 | 20
O=C(COC(=O)CCC(=O)c1ccc(F)cc1)Nc1cccc(S(=O)(=O)N2CCCC2)c1 | 16 | -2 | -2 | -13 | 88* | 17 | 3 | -4 | -10 | -3 | -2
Cc1nc(CN(C)C(=O)c2cc(COc3ccc4ncccc4c3)on2)cs1 | -6 | 4 | -2 | -2 | 0 | 2 | . | . | . | . | .
O=C1/C(=C\c2ccc(O)cc2)SC(=S)N1/N=C/c1ccc(O)cc1 | 24 | 83* | 90* | -12 | 98* | -87 | 16 | 10 | 44 | 48 | 57*
O=C(CCC1CCCC1)c1c(O)c2ccccc2oc1=O | 4 | 4 | 46 | 4 | 71* | 5 | 68* | 68* | 85* | 70* | 39
O=C(Nc1ccccc1)Nc1ccc(F)cc1F | 29 | 70* | 44 | -2 | 67* | 10 | 59* | 56* | 82* | 67* | 45
Nc1[nH]n(-c2ccccc2)c(=O)c1N=Nc1ccccc1 | 28 | 67* | 43 | -10 | 72* | -71 | -4 | 45 | 83* | 42 | -6
O=C1C(=C(c2ccccc2)c2ccccc2)Nc2ccccc21 | 27 | -1 | -1 | 19 | -29 | -119 | . | . | . | . | .
Cc1occc1-c1nnc(SC(C)C(=O)Nc2ccccc2F)o1 (centres undefined) | 14 | 4 | 9 | -5 | -13 | 1 | . | . | . | . | .
Cc1cc(OCc2ccc(C(=O)n3cccn3)o2)ccc1Cl | 12 | 31 | 40 | 17 | 50* | 6 | 19 | 38 | 29 | 18 | 27
NC(=O)c1c(NC(=O)c2ccccc2F)sc2c1CCCC2 | -160 | 20 | 19 | 14 | 56* | 3 | -7 | 26 | 2 | 4 | -4
CC(=O)c1ccc(NC(=S)NCc2cccnc2)cc1 | 0 | -1 | -5 | -1 | -10 | -8 | . | . | . | . | .
c1ccc(C2=Nn3c(nnc3-c3n[nH]c4c3CCC4)SC2)cc1 | 17 | 12 | -5 | 12 | -14 | -3 | . | . | . | . | .
COc1ccccc1N(CC(=O)Nc1ccccc1C(=O)N1CCOCC1)S(C)(=O)=O | 6 | -4 | -3 | 1 | 3 | 3 | . | . | . | . | .
COc1cc(OC)cc(C(=O)Nc2nc3ccccc3[nH]2)c1 | -46 | -7 | 3 | 2 | 24 | -1 | . | . | . | . | .
C=CCn1c(SCC(=O)Nc2cc(OC)c(NC(=O)c3ccco3)cc2OC)nnc1-c1ccncc1 | -22 | -4 | -12 | -3 | -6 | -3 | . | . | . | . | .
c1cc(CNCCNCc2ccncc2)ccn1 | -9 | . | . | . | . | . | . | . | . | . | .
CCCNC(=O)c1csc(Nc2cccc3ccccc23)n1 | -36 | -5 | -9 | 9 | -36 | -4 | . | . | . | . | .
COc1ccc(CONc2ncnc3nonc23)cc1[N+](=O)[O-] | 11 | 46 | 55* | -2 | 70* | 7 | 2 | 50* | 83* | 70* | 62*
CCCCn1c(N)c(N(CCC(C)C)C(=O)CSc2nncn2-c2ccccc2)c(=O)[nH]c1=O | -4 | -2 | -14 | 15 | -12 | 8 | . | . | . | . | .
CC(C)(C)c1ccc(NC(=O)c2ccsc2)cc1 | 21 | 82* | 82* | 8 | 86* | 6 | 86* | 85* | 98* | 78* | 29
O=c1[nH]c(/C=C/c2ccccc2Cl)nc2ccccc12 | -52 | 94* | 76* | 22 | 77* | -1 | 43 | 42 | 60* | 37 | 3
Cn1c(=O)c2c(SCc3ccccc3)nc(C3CC3)nc2n(C)c1=O | 18 | 68* | 10 | -1 | 50 | -7 | 7 | 22 | 25 | 30 | 3
Cc1ccnc(NC(=O)c2ccc(OCC3CCCO3)cc2)c1 (centres undefined) | 5 | 83* | 75* | 0 | 84* | 1 | 82* | 82* | 97* | 94* | 61*
SMILES | SENP8 block-1 | SENP7 block | SENP8 block-2 | Apaf-1 inh | SENP6 block | UBC13 inh | SENP8 confirm | SENP6 confirm | SENP7 conf | Casp3 select | Luc interf
CC(=O)CSc1nc2cc3c(cc2cc1C#N)OCCO3 | -284 | 97* | 95* | -1 | 91* | -146 | 84* | 87* | 58* | 86* | 27
COc1ccc(CCNC(=O)C2CCN(S(=O)(=O)c3ccc4nc5c(c(C(=O)O)c4c3)CCCC5)CC2)cc1OC | 0 | -4 | -1 | -4 | 3 | 1 | . | . | . | . | .
CC(C)c1ccc(/C=N/NC(=O)c2ccccn2)cc1 | 14 | 80* | 79* | -1 | 86* | 2 | 71* | 84* | 98* | 89* | 38
OCCN(Cc1ccccc1)CC(O)COc1ccc2c(c1)OCO2 (centres undefined) | 16 | -3 | 5 | -4 | -26 | 0 | . | . | . | . | .
Cc1cc(Cl)c2oc(C(=O)N(C)CCc3cnn(C)c3)c(C)c2c1 | 13 | 7 | -2 | 7 | 5 | -1 | . | . | . | . | .
O=C(NCc1ccco1)c1ccc(N2CCCCC2)c([N+](=O)[O-])c1 | 20 | -5 | -12 | 8 | -10 | -28 | . | . | . | . | .
CCC/C=C/c1ccc(CN2C(C(C)C)C(=O)N(Cc3cn(CCC4OCCO4)nn3)CCS2(=O)=O)cc1 (centres undefined) | 12 | . | . | . | . | . | . | . | . | . | .
CC(=O)N(C)c1ccc(NC(=S)Nc2cccc3ccccc23)cc1 | -423 | 47 | 59* | 21 | 68* | -32 | -22 | -10 | 3 | -3 | -1
CCN(CC)C(=O)Cn1cnc2sc(C(=O)N3CCN(c4ccc(F)cc4)CC3)c(C)c2c1=O | 5 | -6 | -2 | 8 | -22 | -1 | . | . | . | . | .
